From PubChem
The list is not random: actives were taken first. Their share in the collection is about 4.3%.
GalR3 antag = antagonists of human GalR3; inhibition, % at 3 µM; O60755; actives 0.44% (n = 360,000); HEK293 GalR3-CNG cAMP membrane potential fluorescence; galR3 body fused to GalR1 C-terminus;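 active = inhibition above the screen-wide average plus 3 SD, cut at about 13% in these data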;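 also: forskolin and galanin both at EC90 stimulate the cells; cAMP rise reported by CNG channel membrane potential dye signal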
Target sequence (O60755 1-299 limits assumed): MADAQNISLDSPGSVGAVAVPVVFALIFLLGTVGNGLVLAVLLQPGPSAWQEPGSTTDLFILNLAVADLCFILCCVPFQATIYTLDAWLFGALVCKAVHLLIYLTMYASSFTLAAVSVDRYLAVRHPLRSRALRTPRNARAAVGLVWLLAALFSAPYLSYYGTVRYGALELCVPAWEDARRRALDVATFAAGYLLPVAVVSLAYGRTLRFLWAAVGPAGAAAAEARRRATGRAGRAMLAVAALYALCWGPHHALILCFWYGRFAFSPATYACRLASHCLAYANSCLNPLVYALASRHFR
CHO parental Ca = signal in parental CHO cells, OX1R antagonist counter-screen. parental CHO-K1, ATP-induced calcium, Fluo-8 fluorescence. actives 0.63% (n = 330,000). inhibition, % at 5.6 µM;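 active = inhibition above that plate's mean sample inhibition plus 3 SD, cut at about 26% in these data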
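material = parental CHO cells | also added = ATP as calcium-mobilizing challenge | dosing = single point at 5.6 µM | detection = intracellular calcium via Fluo-8 no-wash fluorescent dye | read-out = % inhibition | benchmarks = low control ATP plus DMSO, high control DMSO only | repeats = one well per compound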
OX1R antag-1 = antagonists of human orexin 1 receptor (OX1R). AID 485270. O43613. actives 1.8% (n = 330,000). OX1R-expressing cells, FRET antagonist read-out. inhibition, % at 6.6 µM; in the data active = inhibition mostly above about 38%, no sharp cut-off; inactive = mostly below about 40%
Target sequence (O43613 whole entry, looked up): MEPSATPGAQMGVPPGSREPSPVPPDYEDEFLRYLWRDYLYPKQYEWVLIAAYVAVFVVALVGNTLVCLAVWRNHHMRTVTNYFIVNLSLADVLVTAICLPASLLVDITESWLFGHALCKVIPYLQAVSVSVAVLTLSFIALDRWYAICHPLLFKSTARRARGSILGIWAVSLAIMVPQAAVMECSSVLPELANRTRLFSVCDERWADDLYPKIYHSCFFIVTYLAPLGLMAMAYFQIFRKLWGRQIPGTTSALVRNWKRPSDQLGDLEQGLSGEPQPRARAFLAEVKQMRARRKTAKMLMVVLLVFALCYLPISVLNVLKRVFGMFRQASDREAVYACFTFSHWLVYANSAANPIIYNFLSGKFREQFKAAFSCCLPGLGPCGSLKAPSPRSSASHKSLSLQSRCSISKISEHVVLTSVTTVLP
TAAR1 antagonist = human TAAR1 antagonism. actives 1.5% (n = 360,000). inhibition, % at 3 µM. CHO RD-HGA16 TAAR1, Fluo-8 calcium fluorescence, antagonist;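 active = inhibition above a per-plate cutoff, the mean inhibition of test compounds on that plate plus 3 SD, cut at about 49% in these data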
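Test system: hTAAR1-expressing CHO RD-HGA16 cells, Gα16-coupled; Probe or stimulus: EC80 β-phenethylamine stimulus; Compound dosing: single nominal final test compound concentration of 3 µM; Timing: 140 s kinetic read after compound, 140 s after agonist; Signal: Fluo-8 calcium-sensitive fluorescence; Measure: % inhibition of agonist calcium response; Controls: DMSO and EC80 PEA controls.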
OX1R antag-2 = human HCRTR1 antagonism; O43613; AID 434989; CHO/OX1R cells, Fluo-8 calcium fluorescence, orexin A; actives 0.43% (n = 330,000); inhibition, % at 5 µM;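 active = inhibition above its plate's threshold, mean inhibition of all tested compounds on the plate plus 3 SD, cut at about 37% in these data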
TAAR1 ag = agonists of human TAAR1; activation, % at 3 µM; CHO RD-HGA16 TAAR1, Fluo-8 calcium fluorescence; vehicle wells 0%, saturating PEA agonist 100%; Q96RJ0; actives 0.99% (n = 360,000); AID 624467;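 active = activation above the mean activation of all test compounds in the run plus 3 SD, cut at about 38% in these data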
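System: CHO-derived RD-HGA16 cells with stable Gα16 and human TAAR1. Times: 17-24 h plating, Fluo-8 75 min 37 °C, 30 min RT. Measured by: calcium-sensitive Fluo-8 signal, excitation 470-495, emission 515-575 nm. Read-out basis: % activation relative to PEA EC100 response. Control set: DMSO and PEA EC100. Repeats: no replicates (n 1).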
GalR3 antag conf = GalR3 (human) antagonism, confirmation | shares compounds with GalR3 antag | HEK293 GalR3 CNG cAMP biosensor, membrane potential fluorescence; galR3 fused to GalR1 carboxy tail; challenged with forskolin and galanin at EC90 | inhibition, % at 3 µM | actives 59% (n = 1,600) | AID 652245;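 active = inhibition above the primary screen's cutoff, the mean inhibition of all screened compounds plus 3 SD, cut at about 13% in these data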
HEK-CNG parental = acts as nonspecific agonist in parental HEK-CNG cells | shares compounds with GalR3 antag | HEK293-CNG parental cells, cAMP membrane potential fluorescence; normalised: DMSO wells 0%, forskolin wells 100% | activation, % at 3 µM | actives 10% (n = 1,600); in the data active = activation above about 1.3%
Numbers stand for hits; i = inactive; nt = no result given.

SMILES	GalR3 antag	CHO parental Ca	OX1R antag-1	TAAR1 antagonist	OX1R antag-2	TAAR1 ag	GalR3 antag conf	HEK-CNG parental
COc1c(/C=C2\SC(=Nc3ccccc3Cl)NC2=O)cccc1[N+](=O)[O-]	51	i	68	i	i	i	65	i
CCCNC(=O)C12CCC(C)(c3nc4cc(C)c(C)cc4nc31)C2(C)C (configuration not stated)	16	i	i	i	i	i	i	i
COC(=O)[C@]12C[C@H](CC(=O)NCC3CCCCC3)C(=O)N(Cc3ccc4c(c3)OCO4)C1=C[C@H](COCc1ccccc1)O[C@@H]2C	i	nt	nt	i	nt	i	nt	nt
CC(C)(C)c1ccc(CC(=O)N2CCC2(C)C(=O)NCc2ccc3c(c2)OCO3)cc1 (configuration not stated)	i	nt	nt	i	nt	i	nt	nt
C[C@H]1COc2cccc(N3CCC[C@@H]3CO)c2S(=O)(=O)N1	i	nt	nt	i	nt	i	nt	nt
Cc1oc(-c2ccccc2)cc1C(=O)Nc1cccc(/C=C/C(=O)O)c1	75	nt	nt	i	nt	i	111	i
CCCCC[C@@H](/C=C/C1C(=O)C=C[C@H]1C/C=C\CCCC(=O)OC)OC(C)=O (some centres not stated)	59.2	nt	nt	50.3	nt	i	89.9	i
CC(=O)c1cccc(CN2CCN(CC=C(C)C)C(CCO)C2)c1 (configuration not stated)	16.4	i	i	i	i	i	i	i
Cc1ccccc1NC(=O)CNc1ccc(Cl)c(C(F)(F)F)c1	13.8	i	i	i	i	i	i	i
CN(C)c1ccc(CC(=O)N2CCCC(c3cc(C(=O)Nc4ccc(C(C)(C)C)cc4)no3)C2)cc1 (configuration not stated)	49	nt	nt	55	nt	i	109	i
COC(=O)[C@]12CCCCC=C1N(CCC1=CCCCC1)C(=O)[C@H](CC(=O)NCCCN1CCCC1=O)C2	i	nt	nt	i	nt	i	nt	nt
O=C(Nc1ccc(Oc2ccccc2)cc1)c1csc(COCCO)n1	92.0	nt	nt	i	nt	i	112.9	i
Cc1ccc(C)c(N2CCN(C(=O)CCS(=O)(=O)c3cccc4nonc34)CC2)c1	i	i	i	i	i	i	nt	nt
COc1ccc(C2=Nn3c(nnc3-c3ccccc3C(F)(F)F)SC2)cc1OC1CCOC1 (configuration not stated)	15.3	i	i	i	i	i	17.2	i
Cc1[nH]c(=O)[nH]c(=O)c1/C=N/NC(=O)[C@H](C)NC(=O)OC(C)(C)C	nt	i	i	i	i	i	i	i
Cc1ccc(NCC(=O)Nc2ccc(F)c(Cl)c2)cc1S(=O)(=O)N1CCOCC1	i	nt	nt	i	nt	i	nt	nt
Cc1cc(N2CCN(C(=O)OC(C)(C)C)C[C@@H]2C)ccc1N1CCS(=O)(=O)CC1	i	nt	nt	i	nt	i	nt	nt
CC(=O)c1ccc(NC(=O)Nc2ccc(Br)cc2C)cc1	13	i	i	i	i	i	i	i
COC(=O)c1ccc(COc2ccccc2/C=N/NC(=O)c2cccnc2)cc1	13	i	i	i	i	i	i	i
COCCn1c(=O)[nH]c(=O)c2c1nc(-c1cc(Br)c3c(c1)OCO3)n2Cc1ccccc1	15.1	i	i	i	i	i	16.1	i
COc1ccc(/C=N/NC(=O)C(Cc2c[nH]c3ccccc23)NC(=O)OCC(C)C)cc1[N+](=O)[O-] (configuration not stated)	15	i	i	i	i	i	26	i
COc1ccc(-c2csc(NC(=O)Cc3ccccc3F)n2)cc1OC	i	i	i	i	i	i	nt	nt
C=CCn1c(COc2ccc(Cl)cc2)nnc1SCC(=O)c1c(N)n(C)c(=O)n(C)c1=O	16	i	i	i	i	i	i	i
O=[N+]([O-])c1c(Nc2ccccc2O)cc(Cl)c2nonc12	39.8	nt	nt	i	nt	i	40.5	i
COc1ccc(CNC(=O)c2cnn3c(C(F)F)cc(C)nc23)cc1OC	15	i	i	i	i	i	20	i
SMILES	GalR3 antag	CHO parental Ca	OX1R antag-1	TAAR1 antagonist	OX1R antag-2	TAAR1 ag	GalR3 antag conf	HEK-CNG parental
COc1cc(CCC(=O)OCC(=O)Nc2ccc(C(N)=O)cc2)cc(OC)c1OC	nt	i	i	i	i	i	i	i
CN(C)CCCNS(=O)(=O)c1ccc(NC2CCCCCC2)c([N+](=O)[O-])c1	78	i	i	i	i	i	100	1.6
CCCCCCCCN1C(=O)[C@@H](CC(=O)NCCC(C)C)C[C@@]2(C(=O)OC)C1=C[C@H](C1CCCC1)O[C@@H]2C	i	nt	nt	i	nt	i	nt	nt
CCOc1ccc(C2=Nn3c(nnc3-c3ccccc3OC)SC2)cc1	22.3	i	i	i	i	i	44.9	2.2
Cc1cc(NC(=O)CCc2c[nH]c3ccccc23)ccc1Nc1cccnc1	i	nt	nt	i	nt	i	nt	nt
CCN(CC)C1CCN(C(=O)c2ccc3nc(Cc4ccc(OC)cc4)oc3c2)C1 (configuration not stated)	i	nt	nt	i	nt	i	nt	nt
CCCNC(=O)c1cc(C2CCCN(S(=O)(=O)c3cccc4cccnc34)C2)on1 (configuration not stated)	i	nt	nt	i	nt	i	nt	nt
N#Cc1c(NC(=O)c2ccc(Cn3cc(Br)cn3)o2)sc2c1CCCCC2	i	i	i	i	i	i	nt	nt
COc1cc(/C=C2\SC(=Nc3c(C)n(C)n(-c4ccccc4)c3=O)NC2=O)ccc1O	31	nt	nt	i	nt	i	34	i
CN1CC(=O)N(CC(=O)Nc2ccc3c(c2)CCC3)C1=O	24	i	i	i	i	i	i	i
O=C(O)/C=C/C(=O)c1ccc2c(c1)CCc1ccccc1-2	24.6	i	i	i	i	i	15.7	i
Cc1ccccc1OCC(O)COc1ccccc1C	i	nt	nt	i	nt	i	nt	nt
Cc1cc(=S)c2cccc(C)c2[nH]1	21.4	i	i	i	i	i	29.7	i
O=C(N/N=C/C1CC=CCC1)c1ccc(O)cc1O (configuration not stated)	i	i	i	i	i	i	nt	nt
CN1OC[C@@H]2CN(Cc3ccccc3)[C@H](c3cccc(-c4ccccc4)c3)C[C@@H]21	i	nt	nt	i	nt	i	nt	nt
COc1ccc2nc(NC(=O)c3ccc(F)cc3)sc2c1	i	i	i	i	i	i	nt	nt
O=[N+]([O-])c1cccc(-c2cc(-c3cc(Br)ccc3O)[nH]n2)c1	i	i	i	i	i	i	nt	nt
O=C(CSCc1c(Cl)cccc1Cl)Nc1ccc2c(c1)OCCO2	i	i	i	i	i	i	nt	nt
